The structures appear in SMILES notation.

For 21 molecules, Ki and inhibition results are on record in ChEMBL document CHEMBL1138915, “Pharmacophore based receptor modeling: the case of adenosine A3 receptor antagonists. An approach to the optimization of protein models” (J Med Chem, 2006).

Common to all, as to format: cell-based
One assay deals with T1, Adenosine receptor A3 (Homo sapiens, UniProt P0DMS8).
T1 sequence (P0DMS8 whole entry): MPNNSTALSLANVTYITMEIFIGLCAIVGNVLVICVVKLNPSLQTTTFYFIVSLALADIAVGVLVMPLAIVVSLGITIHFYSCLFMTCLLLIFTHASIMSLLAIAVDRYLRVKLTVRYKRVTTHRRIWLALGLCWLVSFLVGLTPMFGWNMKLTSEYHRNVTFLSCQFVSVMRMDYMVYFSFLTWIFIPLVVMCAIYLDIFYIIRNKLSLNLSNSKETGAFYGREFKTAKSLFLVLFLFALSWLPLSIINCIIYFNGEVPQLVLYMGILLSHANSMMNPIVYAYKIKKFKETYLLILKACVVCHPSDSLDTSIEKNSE
The experiment in a line: Displacement of [3H]MRE 3008F20 from human adenosine A3 receptor expressed in CHO cells.

Another assay has as its target T2, Adenosine receptor A1 (Homo sapiens, UniProt P30542).
T2 sequence (P30542 whole entry): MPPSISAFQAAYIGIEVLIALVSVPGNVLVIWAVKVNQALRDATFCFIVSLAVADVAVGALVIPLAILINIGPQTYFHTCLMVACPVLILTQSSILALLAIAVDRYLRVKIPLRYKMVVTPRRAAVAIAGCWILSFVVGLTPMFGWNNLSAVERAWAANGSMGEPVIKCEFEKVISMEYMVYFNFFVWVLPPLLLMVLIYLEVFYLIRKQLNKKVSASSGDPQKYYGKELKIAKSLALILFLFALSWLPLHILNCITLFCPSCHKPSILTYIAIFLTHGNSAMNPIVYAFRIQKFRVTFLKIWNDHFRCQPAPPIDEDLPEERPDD
The experiment in a line: (§1) Displacement of [3H]DPCPX from human adenosine A1 receptor expressed in CHO cells. The procedure, abridged:
(§2)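 Membranes from transfected CHO cells (50 µg protein/assay) in 50 mM Tris-HCl pH 7.4, incubated 120 min at 25 °C with 1 nM radioligand and at least six to eight test concentrations. Nonspecific binding with 10 µM CHA. Filtration on GF/B filters and scintillation counting. Ki from IC50 by Cheng-Prusoff, nonlinear least-squares fitting.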
A general note: Loss of bound radioactivity is the signal in a displacement assay; it reports binding, not function.

Assay [1] has as its target T3, Adenosine receptor A1 (Homo sapiens) (UniProt P30542).
T3 sequence (whole entry): T2 sequence (P30542 whole entry)
The assay is described as §1. The arrangement: concentration or dose not given beside the values. The note with it: concentration not given here. In short, it runs like this: as §2

Another assay addresses Adenosine receptor A2a (Homo sapiens, UniProt P29274). Nature of the assay: Displacement of [3H]ZM241385 from human adenosine A2A receptor expressed in CHO cells. The note with it: for inhibition: concentration not given here. The procedure, abridged: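 CHO-derived membranes (50 µg protein/assay) in 50 mM Tris-HCl, 10 mM MgCl2, pH 7.4, competed with at least six to eight compound concentrations for 60 min at 25 °C. Nonspecific binding defined by 1 µM ZM 241385. Bound ligand collected on GF/B filters and counted. Ki derived from IC50 via Cheng-Prusoff.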

The target of assay [2] is T4, Adenosine receptor A2b (Homo sapiens) (UniProt P29275).
T4 sequence (whole entry): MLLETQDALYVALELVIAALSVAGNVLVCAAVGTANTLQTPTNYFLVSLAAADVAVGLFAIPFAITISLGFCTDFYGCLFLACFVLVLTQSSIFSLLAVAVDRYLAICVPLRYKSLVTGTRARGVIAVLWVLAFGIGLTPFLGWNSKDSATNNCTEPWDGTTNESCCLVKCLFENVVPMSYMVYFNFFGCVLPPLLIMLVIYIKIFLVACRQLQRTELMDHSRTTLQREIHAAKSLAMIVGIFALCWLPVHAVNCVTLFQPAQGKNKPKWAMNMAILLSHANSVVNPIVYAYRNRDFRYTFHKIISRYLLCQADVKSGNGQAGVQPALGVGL
Nature of the assay: (§3) Displacement of [3H]MRE 2029F20 from human adenosine A2B receptor expressed in CHO cells. More on the design: concentration or dose not given beside the values. The note with it: concentration not given here. The procedure, abridged:
(§4)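 Run 60 min at 25 °C in 50 mM Tris-HCl, 10 mM MgCl2, 1 mM EDTA, 0.1 mM benzamidine, pH 7.4, with 2 IU/mL adenosine deaminase, 40 nM radioligand and CHO membranes (20 µg protein/assay). At least six to eight test concentrations. Nonspecific binding with 100 µM NECA. Filtration and counting, Ki by Cheng-Prusoff.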

A further assay addresses T5, Adenosine receptor A2b (Homo sapiens, UniProt P29275).
T5 sequence (P29275 whole entry): T4 sequence (whole entry)
Described as §3. The procedure, abridged: as §4

Adenosine receptor A2a, sequence (P29274 whole entry): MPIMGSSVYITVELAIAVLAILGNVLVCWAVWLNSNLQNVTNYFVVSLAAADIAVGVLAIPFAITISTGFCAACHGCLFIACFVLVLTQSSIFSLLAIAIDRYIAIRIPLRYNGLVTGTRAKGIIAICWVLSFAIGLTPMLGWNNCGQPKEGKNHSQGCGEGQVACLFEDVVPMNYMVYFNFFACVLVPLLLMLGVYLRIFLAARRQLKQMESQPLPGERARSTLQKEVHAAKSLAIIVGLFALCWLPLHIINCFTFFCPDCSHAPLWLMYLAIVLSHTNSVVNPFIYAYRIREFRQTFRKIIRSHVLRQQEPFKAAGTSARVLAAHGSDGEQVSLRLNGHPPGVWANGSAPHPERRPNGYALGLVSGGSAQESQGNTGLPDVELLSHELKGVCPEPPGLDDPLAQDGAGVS

In general, Ki refers to a measure of affinity in units of concentration, obtained from inhibition or displacement. `CCCOC(=O)c1c(C)nc(-c2ccccc2)c(C(=O)OCC)c1C` came in with a Ki on Adenosine receptor A3 of 210 nM.

Broadly, the inhibition is the percentage by which the read-out fell short of the control. As to `O=C(Nc1ccncc1)Nc1nc2nn(CCCOCc3ccccc3)cc2c2nc(-c3ccco3)nn12`, the Ki was above 1000 nM on Adenosine receptor A1, above 1000 nM on Adenosine receptor A2a, 14 nM on Adenosine receptor A3 and above 1000 nM on Adenosine receptor A2b. In addition, the inhibition in assay [1] worked out at 74%; at Adenosine receptor A2a, 89%; in assay [2], 66%.

`CCn1cc2c(n1)N=C(NC(=O)Nc1ccc(C)cc1)N1N=C(c3ccco3)NC21` (stereo unspecified) came in with a Ki on Adenosine receptor A3 of 0.14 nM.

Regarding `CCn1cc2c(nc(NC(=O)Nc3ccccc3OC)n3nc(-c4ccco4)nc23)n1`, at Adenosine receptor A3, affinity was put at a Ki of 0.56 nM.

Take `O=C(Nc1cccnc1)Nc1nc2nn(CCOCc3ccccc3)cc2c2nc(-c3ccco3)nn12`: the Ki on Adenosine receptor A1 was above 1000 nM; at Adenosine receptor A2a, above 1000 nM; on Adenosine receptor A3 it was 9 nM; at Adenosine receptor A2b, above 1000 nM. Besides, the inhibition in assay [1] worked out at 85%; at Adenosine receptor A2a, 82%; in assay [2] it was 58%.

Regarding `CCOC(=O)c1c(CC)c(C(=O)OCC)c(-c2ccccc2)[n+](C)c1C`, the Ki at Adenosine receptor A3 worked out at 380 nM.

`O=C(Nc1ccccc1)Nc1ncnc2ccccc12`: the affinity at Adenosine receptor A3 (cho), expressed as Ki, was 1200 nM.

Consider `O=C(Nc1cccnc1)Nc1nc2nn(CCO)cc2c2nc(-c3ccco3)nn12`, for which the Ki at Adenosine receptor A1 is above 1000 nM; on Adenosine receptor A2a, above 1000 nM; on Adenosine receptor A3 it was 34 nM; at Adenosine receptor A2b, above 1000 nM. Also, the inhibition came to 92% in assay [1], 93% at Adenosine receptor A2a and 99% in assay [2].

Consider `CCOC(=O)c1c(C)nc(-c2ccccc2)c(C(=O)OCC)c1CC`, for which the Ki at Adenosine receptor A3 worked out at 180 nM.

In the case of `CCn1cc2c(nc(NC(=O)Nc3ccc(F)cc3)n3nc(-c4ccco4)nc23)n1`, on Adenosine receptor A3, the Ki was found to be 0.86 nM.

The molecule `CCOC(=O)c1c(-c2ccccc2)nc(CC)c(C(=O)SCC)c1CC` gave a Ki on Adenosine receptor A3 of 13.4 nM.

As to `O=C(Nc1ccncc1)Nc1nc2nn(CCCO)cc2c2nc(-c3ccco3)nn12`, the Ki on Adenosine receptor A1 is 350 nM; at Adenosine receptor A2a, above 1000 nM; at Adenosine receptor A3, 2 nM; on Adenosine receptor A2b, above 1000 nM. Also, the inhibition at Adenosine receptor A2a amounted to 95%; in assay [2], 73%.

As for `O=C(Nc1ccncc1)Nc1nc2nn(CCOCc3ccccc3)cc2c2nc(-c3ccco3)nn12`, the inhibition constant (Ki) was above 1000 nM on Adenosine receptor A1, above 1000 nM on Adenosine receptor A2a, 27 nM on Adenosine receptor A3 and above 1000 nM at Adenosine receptor A2b. For the same molecule, the figures for the inhibition (in assay [1]; on Adenosine receptor A2a; in assay [2]) were 71%, 97% and 65%, respectively.

As for `O=C(Nc1ccncc1)Nc1nc2nn(CCO)cc2c2nc(-c3ccco3)nn12`, the inhibition constant Ki on Adenosine receptor A1 is above 1000 nM; at Adenosine receptor A2a, above 1000 nM; at Adenosine receptor A3, 5.1 nM; at Adenosine receptor A2b, above 1000 nM. The figures for the inhibition (in assay [1]; on Adenosine receptor A2a; in assay [2]) were 74%, 96% and 71%, respectively.

`CCCOC(=O)c1c(-c2ccccc2)nc(CC)c(C(=O)OCC)c1CCC` registered a Ki at Adenosine receptor A3 of 19 nM.

As to `Cc1cccnc1-c1nc(NC(=O)Nc2ccccc2)c2ccccc2n1`, at Adenosine receptor A3, the Ki is 260 nM.

Consider `CCOC(=O)c1c(CC)nc(-c2ccccc2)c(C(=O)OCC)c1CC`, for which the Ki on Adenosine receptor A3 came out at 120 nM.

With `CCCOC(=O)c1c(CC)nc(-c2cccc(Cl)c2)c(C(=O)OCCC)c1CC`, at Adenosine receptor A3, the affinity, expressed as Ki, was 7.9 nM.

`CCOC(=O)c1c(-c2ccccc2)nc(C)c(C(=O)SCC)c1C` gave an inhibition constant (Ki) at Adenosine receptor A3 of 20 nM.

At Adenosine receptor A3, `CCCc1c(C(=O)SCC)c(C)nc(-c2ccccc2)c1C(=O)OCC` displayed a Ki of 194 nM.

For the molecule `CCCOC(=O)c1c(-c2ccccc2)nc(CC)c(C(=O)OCC)c1CC`, the affinity on Adenosine receptor A3 corresponds to a Ki of 8.3 nM.
